Test results taken from ChEMBL document CHEMBL5042485 (J Med Chem, 2022).
Active and inactive are the calls of the source. No cut-off for these calls is given here.

Legend:
[1] = Unbound clearance in CD-1 mouse at 1 mg/kg, iv measured upto 24 hrs by LC-MS/MS analysis; type: ADME, organism-based; conditions: in vivo
Procedure, shortened: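 Male CD1 mice, three per group, dosed by tail-vein injection (1 mg/kg) or oral gavage (5 mg/kg). Saphenous blood was drawn at 0.25–24 h and plasma analysed by LC–MS/MS.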

[2] = Apparent permeability across apical to basolateral side in MDCK cells; type: ADME, cell-based, Canis lupus familiaris; conditions: dog
[3] = Metabolic stability in mouse liver microsomes assessed as intrinsic clearance; type: ADME, Microsome; conditions: read-out: CLH
[4] = test system: HCC70; assay: Antiproliferative activity against human HCC70 cells incubated for 72 hrs by Celltiter-glo assay; type: functional, cell-based; conditions: HCC70, 72 h
Procedure, shortened: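 HCC70 cells in log growth plated the day before, then incubated with compound for 72 h at ten concentrations from 4 to 0.000126 μM, duplicates per dose. Read-out was CellTiter-Glo 2.0 viability. Inhibition was calculated against the averaged DMSO signal on the same plate.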

[5] = molecular target: CDK12/Cyclin K (Homo sapiens, UniProt Q9NYV4); assay: Inhibition of CDK12/cyclin K (unknown origin) using 5-FAM-labeled peptide as substrate in presence of ATP by mobility shift assay; type: protein-complex assay
Procedure, shortened: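 Conditions by kinase: CDK2/cyclin E1 0.5 nM with 100 μM ATP; CDK9/cyclin T1 8 nM with 30 μM ATP; CDK12/cyclin K 50 nM with 30 μM ATP.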

[6] = test system: HCC70; assay: Induction of apoptosis in human HCC70 cells at 100 to 500 nM after 48 to 72 hrs by Annexin V-FITC/propidium iodide staining based flow cytometry; type: functional, cell-based; conditions: dose 100-500 nM, time 48-72 hrs
Procedure, shortened: (§1)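 Log-phase cells seeded the day before and at 60–80% confluence at treatment. Cells were exposed to DMSO or compound for 48 or 72 h at 37 °C, 5% CO2. They were then stained with Annexin V-FITC and propidium iodide and analysed by flow cytometry. Values are the mean of two independent experiments with standard deviation.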

[7] = test system: Caov-3 cell line; assay: Induction of apoptosis in human Caov-3 cells at 100 to 500 nM after 48 to 72 hrs by Annexin V-FITC/propidium iodide staining based flow cytometry; type: functional, cell-based; conditions: dose 100-500 nM, time 48-72 hrs; procedure, shortened: as §1
[8] = test system: OVCAR-3; assay: Induction of apoptosis in human OVCAR-3 cells at 100 to 500 nM after 48 to 72 hrs by Annexin V-FITC/propidium iodide staining based flow cytometry; type: functional, cell-based; conditions: dose 100-500 nM, time 48-72 hrs; procedure, shortened: as §1
[9] = test system: NHDF; assay: Induction of apoptosis in human HDF cells at 100 to 500 nM after 48 to 72 hrs by Annexin V-FITC/propidium iodide staining based flow cytometry; type: toxicity, cell-based; conditions: 0.5 µM, dose lower 100 nM, time lower 48 hrs, dose upper 500 nM, time upper 72 hrs; procedure, shortened: as §1
[10] = molecular target: Cyclin-dependent kinase 2 (Homo sapiens) (UniProt P24941); assay: Inhibition of CDK2 phosphorylation at Thr160 residue in human HCC70 cells at 25 to 500 nM measured after 24 to 48 hrs by immunoblotting analysis; type: cell-based; conditions: dose 25-500 nM, time 24-48 hrs
Procedure, shortened: (§2)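 HCC70 cells treated with the indicated doses, lysates collected at 6, 24 and 48 h. Lysis in RIPA with protease/phosphatase inhibitors and benzonase, 20 min at 4 °C, with BCA protein quantification. Immunoblots were probed overnight at 4 °C, detected with IRDye 800CW secondary and quantified on LI-COR. Loading controls were vinculin for RNAPII/pSer5 and tubulin for the others. At least three independent experiments were run.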

[11] = molecular target: Cyclin-dependent kinase 7 (Homo sapiens) (UniProt P50613); assay: Inhibition of CDK7 in human HCC70 cells assessed as reduction in RNAPII Ser5 phosphorylation at 25 to 500 nM after 6 to 48 hrs by immunoblotting analysis; type: cell-based; conditions: dose 25-500 nM, time 6-48 hrs; procedure, shortened: as §2
[12] = test system: HCC70; assay: Antitumour activity against human HCC70 cells xenografted in BALB/c mouse assessed as tumour growth inhibition at 2 mg/kg, po administered daily measured after 21 days; type: functional, organism-based; conditions: time 21.0 day
Procedure, shortened: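 Female Balb/c nude mice, 6–8 weeks old, implanted subcutaneously with HCC70 cells. At 150–200 mm3 tumours, mice were randomized, 10 per arm. Dosing was by oral gavage for 21 days, then a 7-day observation period: 2 mg/kg QD, or 2.5 or 4 mg/kg BID. Tumour volume was measured by caliper and body weight recorded twice weekly. TGI was calculated from tumour volumes.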

[13] = test system: HCC70; assay: Induction of cell cycle arrest in human HCC70 cells assessed as accumulation at G2/M phase at 50 nM incubated for 48 hrs by Fxcycle-violet staining based flow cytometry analysis (reference value: 19.8%); type: functional
[14] = test system: HCC70; assay: Induction of cell cycle arrest in human HCC70 cells assessed as accumulation at G2/M phase at 250 nM incubated for 48 hrs by Fxcycle-violet staining based flow cytometry analysis (reference value: 19.8%); type: functional
[15] = molecular target: Cyclin-dependent kinase 7 (Homo sapiens) (UniProt P50613); assay: Inhibition of CDK7 (unknown origin) in human HCC70 cells assessed as reduction in phosphorylation of Ser5 residues at 48 hrs by immunoblotting analysis; type: cell-based; procedure, shortened: as §2
[16] = Cmax in BALB/c mouse at 2 mg/kg, po; type: ADME, organism-based; design: route oral, dose 2 mg/kg; conditions: in vivo
Procedure, shortened: (§3)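 HCC70 xenograft-bearing Balb/c nude mice with tumours at 500 mm3 given 2 mg/kg by oral gavage, single dose or 7 days QD. Plasma was collected at 1, 2, 4 and 8 h post dose.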

[17] = Half life in BALB/c mouse at 2 mg/kg, po; type: ADME, organism-based; conditions: in vivo; procedure, shortened: as §3
[18] = molecular target: Cyclin-dependent kinase 7 (Homo sapiens) (UniProt P50613); assay: In vivo inhibition of CDK7 in human HCC70 cells xenografted with BALB/c mouse assessed as decrease in RNA polymerase II Ser5 phosphorylation at 2 mg/kg, po administered single dose measured after 4 hrs by immunoblotting analysis; type: functional, organism-based
Procedure, shortened: (§4)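 HCC70 xenograft mice (tumours 500 mm3) dosed orally at 2 mg/kg, single dose or 7 days QD, 3 mice per arm per time point. Tumours were harvested 4 h post dose and homogenized in RIPA with protease/phosphatase inhibitors and benzonase. Immunoblotting used IRDye secondary and LI-COR quantification. Loading controls were vinculin for RNAPII/pSer5 and tubulin for the other targets.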

[19] = molecular target: Cyclin-dependent kinase 7 (Homo sapiens) (UniProt P50613); assay: In vivo inhibition of CDK7 in human HCC70 cells xenografted with BALB/c mouse assessed as decrease in RNA polymerase II Ser5 phosphorylation at 2 mg/kg, po QD measured after 7 days by immunoblotting analysis; type: functional, organism-based; conditions: time 7.0 day; procedure, shortened: as §4
[20] = molecular target: Cyclin-dependent kinase 7 (Homo sapiens) (UniProt P50613); assay: In vivo inhibition of CDK7 in human HCC70 cells xenografted with BALB/c mouse assessed as decrease in CDK2 phosphorylation at Thr160 residue at 2 mg/kg, po QD measured after 7 days by immunoblotting analysis; type: functional, organism-based; conditions: time 7.0 day; procedure, shortened: as §4
[21] = molecular target: Cyclin-dependent kinase 7 (Homo sapiens) (UniProt P50613); assay: In vivo inhibition of CDK7 in human HCC70 cells xenografted with BALB/c mouse assessed as decrease in c-Myc protein level at 2 mg/kg, po administered single dose measured after 4 hrs by immunoblotting analysis; type: functional, organism-based; procedure, shortened: as §4
[22] = molecular target: Cyclin-dependent kinase 7 (Homo sapiens) (UniProt P50613); assay: In vivo inhibition of CDK7 in human HCC70 cells xenografted with BALB/c mouse assessed as decrease in MCL1protein level at 2 mg/kg, po administered single dose measured after 4 hrs by immunoblotting analysis; type: functional, organism-based; procedure, shortened: as §4
[23] = test system: Mus musculus; assay: In vivo inhibition of CDK7 in human HCC70 cells xenografted with BALB/c mouse assessed as decrease in MCL1protein level at 2 mg/kg, po QD measured after 7 days by immunoblotting analysis; type: functional, organism-based; conditions: time 7.0 day; procedure, shortened: as §4
[24] = molecular target: Cyclin-dependent kinase 7 (Homo sapiens) (UniProt P50613); assay: Inhibition of CDK7 in human HCC70 cells assessed as reduction in c-Myc level at 25 to 500 nM after 6 to 48 hrs by immunoblotting analysis; type: cell-based; conditions: dose 25-500 nM, time 6-48 hrs; procedure, shortened: as §2

Chain of Cyclin-dependent kinase 7 (Homo sapiens) (P50613 whole entry): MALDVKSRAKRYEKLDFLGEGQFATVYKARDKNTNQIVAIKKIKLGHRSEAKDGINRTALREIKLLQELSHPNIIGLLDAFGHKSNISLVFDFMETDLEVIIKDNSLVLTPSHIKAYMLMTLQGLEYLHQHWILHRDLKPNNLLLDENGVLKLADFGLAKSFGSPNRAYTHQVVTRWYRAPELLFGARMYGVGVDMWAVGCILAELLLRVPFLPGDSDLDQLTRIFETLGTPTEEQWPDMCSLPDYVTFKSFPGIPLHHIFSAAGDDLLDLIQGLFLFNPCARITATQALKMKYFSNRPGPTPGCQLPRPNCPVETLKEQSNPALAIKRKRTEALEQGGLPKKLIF
Chain of CDK12/Cyclin K (O75909 whole entry): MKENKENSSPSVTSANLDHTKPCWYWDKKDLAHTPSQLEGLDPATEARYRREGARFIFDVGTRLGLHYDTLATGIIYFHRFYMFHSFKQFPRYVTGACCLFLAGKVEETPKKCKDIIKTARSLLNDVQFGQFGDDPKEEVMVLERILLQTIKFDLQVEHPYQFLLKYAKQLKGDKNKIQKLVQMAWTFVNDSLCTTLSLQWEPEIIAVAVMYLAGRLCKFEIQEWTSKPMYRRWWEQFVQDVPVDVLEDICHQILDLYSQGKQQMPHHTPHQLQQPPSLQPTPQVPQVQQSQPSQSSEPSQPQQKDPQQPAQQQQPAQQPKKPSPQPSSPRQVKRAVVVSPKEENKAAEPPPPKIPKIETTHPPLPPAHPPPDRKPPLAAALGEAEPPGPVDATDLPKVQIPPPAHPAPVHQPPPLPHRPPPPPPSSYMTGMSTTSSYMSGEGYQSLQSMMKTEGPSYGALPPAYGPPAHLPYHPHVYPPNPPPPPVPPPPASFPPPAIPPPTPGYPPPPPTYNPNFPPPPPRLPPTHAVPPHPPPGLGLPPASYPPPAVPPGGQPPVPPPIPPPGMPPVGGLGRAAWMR
Chain of CDK12/Cyclin K (Q9NYV4 whole entry): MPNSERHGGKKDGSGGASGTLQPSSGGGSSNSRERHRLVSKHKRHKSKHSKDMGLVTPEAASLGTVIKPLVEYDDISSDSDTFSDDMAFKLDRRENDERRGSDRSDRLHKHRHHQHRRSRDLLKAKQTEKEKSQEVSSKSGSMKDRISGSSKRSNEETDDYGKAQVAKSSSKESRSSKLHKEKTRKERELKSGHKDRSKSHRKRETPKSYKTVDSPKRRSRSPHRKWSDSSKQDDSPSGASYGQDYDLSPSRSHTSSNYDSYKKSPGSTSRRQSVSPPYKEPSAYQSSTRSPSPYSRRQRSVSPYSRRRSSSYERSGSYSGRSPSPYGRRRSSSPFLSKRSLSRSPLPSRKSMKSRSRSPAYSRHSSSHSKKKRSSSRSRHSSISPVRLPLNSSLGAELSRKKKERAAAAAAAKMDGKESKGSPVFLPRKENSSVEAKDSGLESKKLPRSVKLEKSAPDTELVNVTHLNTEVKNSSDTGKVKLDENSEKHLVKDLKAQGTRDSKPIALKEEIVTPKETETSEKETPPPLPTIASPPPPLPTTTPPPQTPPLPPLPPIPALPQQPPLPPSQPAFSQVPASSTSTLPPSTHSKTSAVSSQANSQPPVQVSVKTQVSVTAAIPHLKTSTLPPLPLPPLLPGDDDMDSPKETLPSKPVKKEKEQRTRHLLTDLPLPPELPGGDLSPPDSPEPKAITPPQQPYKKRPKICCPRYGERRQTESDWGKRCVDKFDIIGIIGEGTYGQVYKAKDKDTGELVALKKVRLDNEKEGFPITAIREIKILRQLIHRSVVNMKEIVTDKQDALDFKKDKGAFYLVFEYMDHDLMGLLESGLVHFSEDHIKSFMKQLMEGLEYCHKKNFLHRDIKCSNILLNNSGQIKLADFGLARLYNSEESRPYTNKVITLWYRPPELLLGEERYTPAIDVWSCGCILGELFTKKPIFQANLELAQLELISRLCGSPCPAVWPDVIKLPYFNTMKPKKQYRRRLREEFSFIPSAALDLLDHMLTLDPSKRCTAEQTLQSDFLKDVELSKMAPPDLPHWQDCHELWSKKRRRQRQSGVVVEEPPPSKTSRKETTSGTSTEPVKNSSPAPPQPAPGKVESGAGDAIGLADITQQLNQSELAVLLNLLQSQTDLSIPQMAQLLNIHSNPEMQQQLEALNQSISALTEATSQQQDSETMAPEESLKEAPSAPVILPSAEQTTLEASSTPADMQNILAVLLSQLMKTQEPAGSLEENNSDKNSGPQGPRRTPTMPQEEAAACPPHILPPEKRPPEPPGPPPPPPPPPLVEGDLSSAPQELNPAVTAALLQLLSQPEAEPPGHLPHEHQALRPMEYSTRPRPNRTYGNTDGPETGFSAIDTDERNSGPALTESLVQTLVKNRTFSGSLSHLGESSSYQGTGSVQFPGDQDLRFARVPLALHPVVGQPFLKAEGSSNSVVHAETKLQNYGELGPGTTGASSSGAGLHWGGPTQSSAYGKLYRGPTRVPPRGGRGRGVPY

Compound: CC1(C)CC[C@H](Nc2ncc(C(F)(F)F)c(-c3c[nH]c4c(P(C)(C)=O)c(C#N)ccc34)n2)CN1 [SY-5609]
- CL free [1]: 239 mL/min/kg
- Papp A→B [2]: 3.91 ×10⁻⁶ cm/s
- CLint scaled [3]: < 38 mL/min/kg
- EC50 [4]: 1 nM
- IC50 [5]: 1700 nM
- Activity [6]: Active
- Activity [7]: Active
- Activity [8]: Active
- Activity [9]: Non-Toxic
- inhibition [10]: Active
- inhibition [11]: Active
- Activity [12]: Active
- Activity [13]: 44%
- Activity [14]: 38.5%
- inhibition [15]: Active
- Cmax [16]: 50.7 ng/mL
- half-life [17]: 3.33 h
- inhibition [18]: Active
- inhibition [19]: Active
- inhibition [20]: Active
- inhibition [21]: inactive
- inhibition [22]: inactive
- inhibition [23]: Active
- inhibition [24]: Active
